ChEMBL document CHEMBL1121685, “Development of new mitomycin C and porfiromycin analogues” (J Med Chem, 1981)

Key:
Mus musculus [1] = experiment: Antitumor activity against P-388 murine leukemia cells in CDF1 female mice after intraperitoneal administration at the specified optimal dose of 25.6 mg/kg; assay type: functional
Mus musculus [2] = experiment: Minimum effective dose that show activity against P-388 murine leukemia cells in CDF1 female mice, after intraperitoneal administration (optimal dose is 25.6 mg/kg); assay type: functional; conditions: P388, ip, read-out: MED
Method in brief: (§1)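 10⁶ P-388 ascites cells implanted ip in CDF₁ female mice. Six mice per dose, 10 saline-injected controls, and a concurrent mitomycin C reference group. %T/C = median survival time of treated/control × 100. MED is the lowest dose giving %T/C > 125. Therapeutic ratio = optimal dose/MED.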

[3] = Therapeutic ratio is expressed as ratio of optimal dose and minimum effective dose; assay type: ADME; conditions: mouse; read-out: TR; method in brief: as §1
Mus musculus [4] = experiment: Antitumor activity against P-388 murine leukemia cells in CDF1 female mice after intraperitoneal administration at the specified optimal dose of 3.2 mg/kg; assay type: functional
Mus musculus [5] = experiment: Minimum effective dose that show activity against P-388 murine leukemia cells in CDF1 female mice, after intraperitoneal administration (optimal dose is 3.2 mg/kg); assay type: functional; conditions: P388, ip, read-out: MED; method in brief: as §1
Mus musculus [6] = experiment: Antitumor activity against P-388 murine leukemia cells in CDF1 female mice after intraperitoneal administration at the specified optimal dose of 12.8 mg/kg; assay type: functional
Mus musculus [7] = experiment: Minimum effective dose that show activity against P-388 murine leukemia cells in CDF1 female mice, after intraperitoneal administration (optimal dose is 12.8 mg/kg); assay type: functional; conditions: P388, ip, read-out: MED; method in brief: as §1
Mus musculus [8] = experiment: Effect of compound on total white blood cell count in BDG1 male mice, after intraperitoneal administration at a dose of 6.4 mg/kg on day 3; assay type: functional
Method in brief: (§2)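 Single ip dose given on day 0 to BDG₁ male mice. Total white blood cell count measured on days 3, 5 and 7, expressed as % change from control. Highest dose was at the LD₅₀, or at twice the optimal dose where so footnoted. Significance reported at p ≤ 0.05 and p ≤ 0.01. D marks death of one or more mice.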

Mus musculus [9] = experiment: Effect of compound on total white blood cell count in BDG1 male mice, after intraperitoneal administration at a dose of 6.4 mg/kg on day 5; assay type: functional; method in brief: as §2
Mus musculus [10] = experiment: Effect of compound on total white blood cell count in BDG1 male mice, after intraperitoneal administration at a dose of 12.8 mg/kg on day 3; assay type: functional
Method in brief: (§3)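 BDG₁ male mice received a single ip dose on day 0. The dose series topped out at the LD₅₀ level, or at twice the optimal dose for some agents. Total white blood cell count was taken on days 3, 5 and 7 and expressed as % change from untreated controls. Significance was set at p ≤ 0.05 or p ≤ 0.01.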

Mus musculus [11] = experiment: Effect of compound on total white blood cell count in BDG1 male mice, after intraperitoneal administration at a dose 6.4 mg/kg on day 7; assay type: functional; method in brief: as §3
Mus musculus [12] = experiment: Effect of compound on total white blood cell count in BDG1 male mice, after intraperitoneal administration at a dose of 25.6 mg/kg on day 3 (highest dose was twice the optimal dose); assay type: functional
Mus musculus [13] = experiment: Effect of compound on total white blood cell count in BDG1 male mice, after intraperitoneal administration at a dose of 12.8 mg/kg on day 5; assay type: functional; method in brief: as §3
Mus musculus [14] = experiment: Minimum effective dose that show activity against P-388 murine leukemia cells in CDF1 female mice, after intraperitoneal administration (optimal dose is 6.4 mg/kg); assay type: functional; conditions: P388, ip, read-out: MED; method in brief: as §1
Mus musculus [15] = experiment: Antitumor activity against P-388 murine leukemia cells in CDF1 female mice after intraperitoneal administration at the specified optimal dose of 6.4 mg/kg; assay type: functional
Mus musculus [16] = experiment: Effect of compound on total white blood cell count in BDG1 male mice, after intraperitoneal administration at a dose of 90.5 mg/kg on day 5; assay type: functional
Mus musculus [17] = experiment: Effect of compound on total white blood cell count in BDG1 male mice, after intraperitoneal administration at a dose of 90.5 mg/kg on day 3; assay type: functional
Mus musculus [18] = experiment: Effect of compound on total white blood cell count in BDG1 male mice, after intraperitoneal administration at a dose of 67.9 mg/kg on day 3; assay type: functional; method in brief: as §2
Mus musculus [19] = species: Mus musculus; experiment: Half-wave potential produced by the compound at their optimal dose; assay type: functional; parameters: unit not given here
Mus musculus [20] = species: Mus musculus; experiment: Degree of leukopenia produced by compound is assessed form Percent change in white cells on days 5; assay type: functional; method in brief: as §3
Mus musculus [21] = experiment: Effect of compound on total white blood cell count in BDG1 male mice, after intraperitoneal administration at a dose of 45 mg/kg on day 7; assay type: functional; method in brief: as §2
Mus musculus [22] = experiment: Activity of compound dose of 6 mg/kg/day against Murine B-16 Melanocarcinoma in mice; assay type: functional
Mus musculus [23] = experiment: Effect of compound on total white blood cell count in BDG1 male mice, after intraperitoneal administration at a dose of 25.3 mg/kg on day 3; assay type: functional
Method in brief: (§4)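 Single ip dose given on day 0 to BDG1 male mice over a descending dose series. Total white blood cell count is expressed as % change from untreated control on days 3, 5 and 7. Significance is flagged at p ≤ 0.05 and p ≤ 0.01.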

Mus musculus [24] = experiment: Effect of compound on total white blood cell count in BDG1 male mice, after intraperitoneal administration at a dose of 33.8 mg/kg on day 3; assay type: functional; method in brief: as §4
Mus musculus [25] = experiment: Activity of compound dose of 3 mg/kg/day against Murine B-16 Melanocarcinoma in mice; assay type: functional
Mus musculus [26] = experiment: Effect of compound on total white blood cell count in BDG1 male mice, after intraperitoneal administration at a dose of 45 mg/kg on day 3; assay type: functional; method in brief: as §2
Mus musculus [27] = experiment: Effect of compound on total white blood cell count in BDG1 male mice, after intraperitoneal administration at a dose of 45 mg/kg on day 5; assay type: functional; method in brief: as §2
Mus musculus [28] = experiment: Effect of compound on total white blood cell count in BDG1 male mice, after intraperitoneal administration at a dose of 25.3 mg/kg on day 7; assay type: functional; method in brief: as §4
Mus musculus [29] = experiment: Number of tumored survivors, 45 days after administration of compound at a dose of 24 mg/kg/day in mice; assay type: functional
Mus musculus [30] = experiment: Number of cured survivors, 45 days after administration of compound at a dose of 24 mg/kg/day in mice; assay type: functional
Mus musculus [31] = experiment: Effect of compound on total white blood cell count in BDG1 male mice, after intraperitoneal administration at a dose of 33.8 mg/kg on day 5; assay type: functional; method in brief: as §4
Mus musculus [32] = experiment: Number of tumored survivors, 45 days after administration of compound at a dose of 12 mg/kg/day in mice; assay type: functional
Mus musculus [33] = experiment: Activity of compound dose of 12 mg/kg/day against Murine B-16 Melanocarcinoma in mice; assay type: functional
Mus musculus [34] = experiment: Effect of compound on total white blood cell count in BDG1 male mice, after intraperitoneal administration at a dose of 33.8 mg/kg on day 7; assay type: functional; method in brief: as §4
Mus musculus [35] = experiment: Effect of compound on total white blood cell count in BDG1 male mice, after intraperitoneal administration at a dose of 25.3 mg/kg on day 5; assay type: functional; method in brief: as §4
Mus musculus [36] = experiment: Activity of compound dose of 24 mg/kg/day against Murine B-16 Melanocarcinoma in mice; assay type: functional
Mus musculus [37] = experiment: Number of cured survivors, 45 days after administration of compound at a dose of 12 mg/kg/day in mice; assay type: functional
Mus musculus [38] = experiment: Activity of compound dose of 1.5 mg/kg/day against Murine B-16 Melanocarcinoma in mice; assay type: functional

Row | Structure (SMILES) | T/C (Mus musculus [1]) [%] | minimal effective dose (Mus musculus [2]) [mg/kg] | selectivity ratio [3] | T/C (Mus musculus [6]) [%] | minimal effective dose (Mus musculus [7]) [mg/kg] | also measured
1 | COC12[C@@H]3N[C@@H]3CN1C1=C(C(=O)C(NCCc3ccccc3)=C(C)C1=O)[C@@H]2COC(N)=O (stereo not given in full) | 194 | 1.6 | – | – | – | –
2 | COC1=C(C)C(=O)C2=C(C1=O)[C@H](COC(N)=O)C1(OC)[C@H]3[C@@H](CN21)N3C (stereo not given in full) | – | – | 8 | – | – | T/C (Mus musculus [4]): 180%; minimal effective dose (Mus musculus [5]): 0.4 mg/kg
3 | COC12[C@@H](COC(N)=O)C3=C(C(=O)C(C)=C(NCc4ccco4)C3=O)N1C[C@@H]1[C@H]2N1C (stereo not given in full) | 261 | 1.6 | 16 | – | – | –
4 | C#CCN(C)C1=C(C)C(=O)C2=C(C1=O)[C@H](COC(N)=O)C1(OC)[C@@H]3N[C@@H]3CN21 (stereo not given in full) | – | – | 16 | 210 | 0.8 | –
5 | C=C(Cl)CNC1=C(C)C(=O)C2=C(C1=O)[C@H](COC(N)=O)C1(OC)[C@@H]3N[C@@H]3CN21 (stereo not given in full) | 178 | 3.2 | 8 | – | – | –
6 | COC12[C@@H]3N[C@@H]3CN1C1=C(C(=O)C(NCc3cccnc3)=C(C)C1=O)[C@@H]2COC(N)=O (stereo not given in full) | – | – | 4 | 167 | 3.2 | –
7 | CO[C@@]12[C@H](COC(N)=O)C3=C(C(=O)C(C)=C(N)C3=O)N1C[C@H]1[C@@H]2N1C (stereo not given in full) [PORFIROMYCIN] | – | – | 16 | 225 | 0.8 | –
8 | COC12[C@@H](COC(N)=O)C3=C(C(=O)C(C)=C(NC4CC4)C3=O)N1C[C@@H]1[C@H]2N1C (stereo not given in full) | – | – | 2 | 167 | – | –
9 | C#CC(C)(C)NC1=C(C)C(=O)C2=C(C1=O)[C@H](COC(N)=O)C1(OC)[C@@H]3N[C@@H]3CN21 (stereo not given in full) | 178 | 1.6 | 16 | – | – | –
10 | COC(=O)CNC1=C(C)C(=O)C2=C(C1=O)[C@H](COC(N)=O)C1(OC)[C@@H]3N[C@@H]3CN21 (stereo not given in full) | – | – | 32 | 300 | – | Change (Mus musculus [8]): -39%; Change (Mus musculus [9]): -55%; Change (Mus musculus [10]): -55%; Change (Mus musculus [11]): -21%; Change (Mus musculus [12]): -65%; Change (Mus musculus [13]): -68%
11 | COC12[C@@H]3N[C@@H]3CN1C1=C(C(=O)C(NCCCCl)=C(C)C1=O)[C@@H]2COC(N)=O (stereo not given in full) | – | – | 2 | 140 | 6.4 | –
12 | COC12[C@@H](COC(N)=O)c3c(O)c(N=C4C=CC(=O)C=C4)c(C)c(O)c3N1C[C@@H]1[C@H]2N1C (stereo not given in full) | – | – | 4 | – | – | minimal effective dose (Mus musculus [14]): 1.6 mg/kg; T/C (Mus musculus [15]): 137%
13 | C=CCNC1=C(C)C(=O)C2=C(C1=O)[C@H](COC(N)=O)C1(OC)[C@H]3[C@@H](CN21)N3C (stereo not given in full) | – | – | 4 | 189 | 3.2 | –
14 | COC12[C@@H](COC(N)=O)C3=C(C(=O)C(C)=C(NCCCO)C3=O)N1C[C@@H]1[C@H]2N1C (stereo not given in full) | 239 | 1.6 | 16 | – | – | Change (Mus musculus [16]): -72%; Change (Mus musculus [17]): -78%; Change (Mus musculus [18]): -85%
15 | COC12[C@@H]3N[C@@H]3CN1C1=C(C(=O)C(NCC(N)=O)=C(C)C1=O)[C@@H]2COC(N)=O (stereo not given in full) | – | – | 16 | – | – | minimal effective dose (Mus musculus [14]): 0.4 mg/kg; T/C (Mus musculus [15]): 217%
16 | COC12[C@@H]3N[C@@H]3CN1C1=C(C(=O)C(NCc3ccccc3)=C(C)C1=O)[C@@H]2COC(N)=O (stereo not given in full) | – | – | 8 | 188 | 1.6 | –
17 | COC12[C@@H]3N[C@@H]3CN1C1=C(C(=O)C(NCCCO)=C(C)C1=O)[C@@H]2COC(N)=O (stereo not given in full) | 244 | 3.2 | 8 | – | – | E1/2 (Mus musculus [19]): -0.42; Change (Mus musculus [20]): -43%
18 | COC12[C@@H]3N[C@@H]3CN1C1=C(C(=O)C(NCc3ccc(S(N)(=O)=O)cc3)=C(C)C1=O)[C@@H]2COC(N)=O (stereo not given in full) | 150 | 6.4 | 4 | – | – | –
19 | COC12[C@@H]3N[C@@H]3CN1C1=C(C(=O)C(NCC3CCCO3)=C(C)C1=O)[C@@H]2COC(N)=O (stereo not given in full) | 289 | 0.4 | 64 | – | – | Change (Mus musculus [21]): -25%; T/C (Mus musculus [22]): 179%; Change (Mus musculus [23]): -44%; Change (Mus musculus [24]): -58%; E1/2 (Mus musculus [19]): -0.41; T/C (Mus musculus [25]): 173%; Change (Mus musculus [26]): -76%; Change (Mus musculus [27]): -72%; Change (Mus musculus [28]): -19%; Survivors (Mus musculus [29]): 3; Survivors (Mus musculus [30]): 4; Change (Mus musculus [31]): -62%; Survivors (Mus musculus [32]): 1; T/C (Mus musculus [33]): 240%; Change (Mus musculus [20]): -54%; Change (Mus musculus [34]): -13%; Change (Mus musculus [35]): -54%; T/C (Mus musculus [36]): 326%; Survivors (Mus musculus [37]): 1; T/C (Mus musculus [38]): 146%
